In the library only some 2.9% were active in any assay of this set; here they are far more common.
TRPC6 inhibitor: inhibitors of mouse TRPC6 channel; Q61143; HEK293-TRPC6, membrane potential dye, ACh-evoked depolarization; active compounds read low; B-score at 10 µM; hit rate 1.1% among 310,000; AID 2553;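 active means B-score under library mean minus 3 SD, initial fluorescence not abnormally high, positive integrated signal ratio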;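 further: B-score derived from integrated fluorescence ratio over the kinetic read; more negative B-score means stronger inhibition of depolarization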
Target sequence (Q61143 whole entry, looked up): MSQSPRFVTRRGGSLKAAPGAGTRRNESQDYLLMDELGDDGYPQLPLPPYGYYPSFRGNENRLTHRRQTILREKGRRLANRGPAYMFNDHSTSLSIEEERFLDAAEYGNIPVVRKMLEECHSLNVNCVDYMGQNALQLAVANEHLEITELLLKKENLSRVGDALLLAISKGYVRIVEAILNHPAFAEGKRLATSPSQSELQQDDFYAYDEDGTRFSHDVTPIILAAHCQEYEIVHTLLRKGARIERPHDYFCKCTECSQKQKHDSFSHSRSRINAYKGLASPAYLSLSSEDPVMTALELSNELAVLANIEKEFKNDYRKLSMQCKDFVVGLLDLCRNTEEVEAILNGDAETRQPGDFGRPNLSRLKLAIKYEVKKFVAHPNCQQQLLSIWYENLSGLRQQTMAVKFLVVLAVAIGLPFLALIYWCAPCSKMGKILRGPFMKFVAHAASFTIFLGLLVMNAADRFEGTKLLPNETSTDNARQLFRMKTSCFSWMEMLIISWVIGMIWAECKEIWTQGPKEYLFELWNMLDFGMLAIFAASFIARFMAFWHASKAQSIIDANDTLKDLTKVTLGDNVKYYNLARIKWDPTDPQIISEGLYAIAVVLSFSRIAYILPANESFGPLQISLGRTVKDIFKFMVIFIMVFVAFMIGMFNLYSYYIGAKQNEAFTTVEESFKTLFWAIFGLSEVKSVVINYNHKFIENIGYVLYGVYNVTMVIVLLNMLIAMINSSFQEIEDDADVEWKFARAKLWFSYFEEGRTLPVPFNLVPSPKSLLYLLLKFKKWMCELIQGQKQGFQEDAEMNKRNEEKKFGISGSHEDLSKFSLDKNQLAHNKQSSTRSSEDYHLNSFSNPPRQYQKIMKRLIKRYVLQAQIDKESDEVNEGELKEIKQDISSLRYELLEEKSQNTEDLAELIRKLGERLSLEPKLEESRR
Kir21 inh: Kir2.1 (mouse) channel inhibition; hit rate 0.85% among 310,000; AID 1672; B-score at 10 µM; HEK293-Kir2.1, FluxOR thallium flux fluorescence; active compounds read low; P35561;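 active means fluorescence ratio B-score at or below minus 3 SD of library scores, with starting-brightness B-score within 2 SD, cut at about -4.2 in these data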;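 further: channel flux triggered by added potassium and thallium sulfate stimulus; B-score of peak minus minimum fluorescence over baseline after thallium stimulus; more negative B-score means stronger Kir2.1 block with less thallium influx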
TRPC4 potent: TRPC4 (mouse) allosteric potentiation | Q9QUQ5 | HEK293 TRPC4beta/mu-opioid, DAMGO EC20, Fluo-4 Ca2+ flux; active compounds read high | B-score at 10 µM | hit rate 0.42% among 310,000;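 active means B-score of calcium response area above 5 SD of library B-scores, with initial fluorescence ratio within 5 SD of library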
TRPC4 inh: TRPC4 (mouse) channel inhibition; Q9QUQ5; AID 2247; hit rate 0.39% among 300,000; B-score at 10 µM; HEK293 TRPC4beta/mu-opioid, DAMGO-evoked Fluo4 calcium flux; active compounds read low;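 active means B-score over 3 SD under the library average, no early fluorescence shift, positive overall ratio signal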
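test system = HEK293 cells with stable TRPC4beta plus mu-opioid receptor expression | detection = Fluo4 Ca2+ flux fluorescence | read-out = integrated fluorescence ratio relative to baseline, converted to per-well B score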
TRPC6 activator: mouse TRPC6 channel activation. HEK293-TRPC6 membrane potential dye fluorescence; active compounds read high. AID 2550. hit rate 0.13% among 310,000. B-score at 10 µM. Q61143;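 active means B-score of the integrated fluorescence ratio above library mean plus 3 SD, and starting fluorescence ratio within library mean plus 5 SD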;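 further: higher score means more depolarization so channel activation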
TRPC4 agonist: TRPC4 (mouse) channel activation. hit rate 0.49% among 310,000. B-score at 10 µM. HEK293 TRPC4beta/mu-opioid, Fluo4 calcium fluorescence; active compounds read high. AID 2237;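 active means B-score above 5 SD of library B-scores, and initial fluorescence ratio not above library mean plus 5 SD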;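 further: positive B-score marks a calcium rise read as TRPC4 activation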
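Incubation: 45 min room-temperature Fluo4 loading, 110 s read / System: HEK293 cells stably co-expressing mouse TRPC4beta and mu-opioid receptor / Signal: Fluo4 fluorescence, kinetic / Control set: buffer (low) and maximal DAMGO (high) / Measure: integrated baseline-normalised fluorescence ratio, converted to per-well B score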
TRPC4 spec 2: second selectivity test of TRPC6 inhibitors: effect on mouse TRPC4. shares compounds with TRPC6 inhibitor. AID 2776. inhibition, % at 10 µM. hit rate 42% among 920. HEK293 TRPC4/MOR, membrane potential dye fluorescence; channel activated by saturating DAMGO dose;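 active means compounds whose fluorescence signal differed from control wells by over 3 SD, either direction, in both duplicate plates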
TRPC4 spec: selectivity of TRPC6 inhibitors: effect on mouse TRPC4 | activity change, negative = inhibition, % at 10 µM | hit rate 61% among 920 | HEK293 TRPC4/mu-opioid, membrane potential fluorescence | shares compounds with TRPC6 inhibitor;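 active means rise or fall in signal beyond 3 SD of buffer-only wells in both replicate plates, either sign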;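 further: integrated kinetic ratio of fluorescence range over baseline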
HEK293 MPD ctr 2-1: parental HEK293 nonspecific activity of TRPC6 inhibitors, second screen; shares compounds with TRPC6 inhibitor; parental HEK293 membrane potential dye fluorescence; maximal acetylcholine challenge after compound addition; hit rate 31% among 920; signal change vs control, % at 10 µM;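 active means membrane potential signal moving either way by over 3 SD of the maximum-effect control, in both duplicate plates, meaning non-specific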
HEK293 MPD ctr-1: parental HEK293 nonspecific activity of TRPC6 inhibitors | shares compounds with TRPC6 inhibitor | parental HEK293 membrane potential dye fluorescence | membrane potential signal change, % at 10 µM | AID 2780 | hit rate 60% among 920;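 active means membrane potential signal shifting up or down by more than 3 SD of buffer-only wells, on both duplicate plates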
HEK293 MPD ctr-2: counter-screen for TRPC6 modulators: effect in parental HEK293 cells; shares compounds with TRPC6 inhibitor; membrane potential dye fluorescence; membrane potential signal change, % at 10 µM; hit rate 51% among 2,400; AID 488924;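 active means membrane potential signal moves up or down beyond 5 SD from buffer-only wells, on both duplicate plates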
HEK293 MPD ctr 2-2: second check of TRPC6 modulator effects in parental HEK293 cells | shares compounds with TRPC6 inhibitor | membrane potential dye fluorescence; after compound, maximal acetylcholine stimulation | inhibition, % at 10 µM | hit rate 14% among 2,400;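 active means membrane potential signal drops by more than 5 SD from the mean control signal, in both duplicate plates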
TRPC4/MOR mod: mouse TRPC4 off-target activity of TRPC6 modulators; HEK293 TRPC4/mu-opioid, membrane potential fluorescence; shares compounds with TRPC6 inhibitor; AID 488927; hit rate 69% among 2,400; percent change from control (negative = decrease, positive = increase), % at 10 µM;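 active means membrane potential signal moved up or down beyond 5 SD of buffer control wells, in both duplicate plates, actives on both sides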
TRPC4 ctr inh 2: mouse TRPC4 off-target activity of TRPC6 modulators, second screen; shares compounds with TRPC6 inhibitor; HEK293 TRPC4/mu-opioid, membrane potential dye fluorescence; stimulated with maximal-effect DAMGO; inhibition, % at 10 µM; hit rate 55% among 2,400; AID 488928;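 active means drop in membrane potential signal beyond 5 SD of the control wells in both duplicate plates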;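 further: TRPC4 counter screen for TRPC6 hits run under conditions tuned for TRPC6 not TRPC4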
TRPC6 block conf: confirmation of mouse TRPC6 inhibitors | hit rate 43% among 3,300 | inhibition, % at 10 µM | shares compounds with TRPC6 inhibitor | HEK293-TRPC6, membrane potential dye, ACh-evoked depolarization | AID 488960;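 active means fluorescence ratio falls more than 5 SD below the full-stimulation control mean, in both duplicate runs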;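 further: integrated fluorescence ratio of peak minus minimum over baseline after agonist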
TRPC6 act conf: confirmation of mouse TRPC6 activators; shares compounds with TRPC6 inhibitor; HEK293-TRPC6 membrane potential dye fluorescence, FDSS; activation, % at 10 µM; hit rate 11% among 2,800;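 active means ratio signal rise beyond 5 SD above unstimulated control wells' mean, seen in both duplicate runs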
Each line names hits and unclear results; the compound was inactive in the other large screens (follow-up assays come after a bar, where shown).

Cc1nn(-c2cc(C)c3ccccc3n2)c2c1CCC2	TRPC6 inhibitor -5.4 | HEK293 MPD ctr-2 inactive | HEK293 MPD ctr 2-2 inactive | TRPC4/MOR mod inactive | TRPC4 ctr inh 2 inactive | TRPC6 block conf inactive | TRPC6 act conf inactive
COc1ccccc1OCc1ccc(C(=O)N2CCCCC2)o1	TRPC6 inhibitor -5.17 | HEK293 MPD ctr-2 inactive | HEK293 MPD ctr 2-2 inactive | TRPC4/MOR mod inactive | TRPC4 ctr inh 2 inactive | TRPC6 block conf inactive | TRPC6 act conf inactive
COC(=O)CSc1nc2sc3c(c2c(=O)n1C1CCCCC1)CCN(C)C3	TRPC6 inhibitor -9.4 | TRPC4 spec 2 78% | TRPC4 spec inactive | HEK293 MPD ctr 2-1 inactive | HEK293 MPD ctr-1 -212% | TRPC6 block conf inactive | TRPC6 act conf inactive
COc1ccc(-n2nc(C)c3c(=O)c4c([nH]c32)CCCC4)cc1	none
COc1ccc(S(=O)(=O)N2CCC(N3CCN(Cc4ccccc4)CC3)CC2)cc1	TRPC6 inhibitor -5.31 | HEK293 MPD ctr-2 134.0% | HEK293 MPD ctr 2-2 inactive | TRPC4/MOR mod 18.0% | TRPC4 ctr inh 2 32.5% | TRPC6 block conf 43.5%
CCc1ccc(N(CC(=O)NC2CCCCC2)C(=O)CCC(=O)Nc2ccccn2)cc1	none
COc1ccc(-c2cc3nc(C)cc(N)n3n2)cc1	TRPC6 inhibitor -5.03 | HEK293 MPD ctr-2 -143.0% | HEK293 MPD ctr 2-2 inactive | TRPC4/MOR mod -21.5% | TRPC4 ctr inh 2 inactive | TRPC6 block conf inactive | TRPC6 act conf inactive
COc1ccccc1-c1coc2c(CN3CCCC(C)C3)c(O)ccc2c1=O (stereo not drawn)	TRPC6 inhibitor -5.9 | HEK293 MPD ctr-2 inactive | HEK293 MPD ctr 2-2 inactive | TRPC4/MOR mod inactive | TRPC4 ctr inh 2 inactive | TRPC6 block conf inactive | TRPC6 act conf inactive
COc1ccc(Cl)cc1Nc1cc(C)nc2ccccc12	TRPC6 inhibitor -5.4 | HEK293 MPD ctr-2 -75.5% | HEK293 MPD ctr 2-2 inactive | TRPC4/MOR mod -12.0% | TRPC4 ctr inh 2 70.0% | TRPC6 block conf 56.0% | TRPC6 act conf inactive
C[n+]1ccc(/C=C/c2ccccc2O)c2ccccc21	TRPC6 inhibitor -5.7 | HEK293 MPD ctr-2 -81% | HEK293 MPD ctr 2-2 inactive | TRPC4/MOR mod -16% | TRPC4 ctr inh 2 inactive | TRPC6 block conf 42% | TRPC6 act conf inactive
Cc1ccc(-c2cn(-c3ccccc3)c3[n+]2CCCS3)cc1	none
CCOC(=O)C1CCCN(CCC(=O)Nc2cccc(F)c2)C1 (stereo not drawn)	none
COc1ccc(N2C(=O)CSC23C(=O)N2CCCc4cccc3c42)cc1 (stereo not drawn)	TRPC6 inhibitor -14 | TRPC4 spec 2 inactive | TRPC4 spec inactive | HEK293 MPD ctr 2-1 -29% | HEK293 MPD ctr-1 inactive | TRPC6 block conf 81% | TRPC6 act conf inactive
CCCC(O)(CCN1CCOCC1)c1ccc(Br)cc1 (stereo not drawn)	TRPC6 inhibitor -7.51, TRPC4 inh -6 | TRPC4 spec 2 76.5% | TRPC4 spec 4.2% | HEK293 MPD ctr 2-1 inactive | HEK293 MPD ctr-1 3.6% | TRPC6 block conf inactive | TRPC6 act conf inactive
O=C(c1cccc(F)c1)N1CCN(c2cccc(C(F)(F)F)c2)CC1	TRPC6 inhibitor -6.05 | HEK293 MPD ctr-2 inactive | HEK293 MPD ctr 2-2 inactive | TRPC4/MOR mod 15.5% | TRPC4 ctr inh 2 inactive | TRPC6 block conf 77.0%
Cc1ccc(-n2nnnc2-c2ccccc2)cc1	none
COc1cc(/C=C/c2nc3ccc([N+](=O)[O-])cc3s2)ccc1OCC(=O)O	TRPC6 inhibitor -6.7 | HEK293 MPD ctr-2 -69% | HEK293 MPD ctr 2-2 inactive | TRPC4/MOR mod -20% | TRPC4 ctr inh 2 inactive | TRPC6 block conf inactive | TRPC6 act conf inactive
CCOc1cc(/C=C2\SC(=S)N(NS(=O)(=O)c3ccc(C)cc3)C2=O)ccc1O	none
COc1cccc(CNc2nc3ccccc3n2CCN2CCCCC2)c1	TRPC6 inhibitor -6.1 | HEK293 MPD ctr-2 inactive | HEK293 MPD ctr 2-2 inactive | TRPC4/MOR mod inactive | TRPC4 ctr inh 2 56% | TRPC6 block conf 35% | TRPC6 act conf inactive
COc1ccc(CN(Cc2ccccn2)C(=O)CN2C(=O)COc3ccccc32)cc1	none
CCN(CC(=O)Nc1ccc2c(c1)OCCO2)C(=O)CSCC(=O)Nc1ccc(C)cc1	none
O=C(C1CC1)N1CCCC(c2ccc(Cl)cc2)=N1	TRPC6 inhibitor -7 | TRPC4 spec 2 inactive | TRPC4 spec 9.6% | HEK293 MPD ctr 2-1 inactive | HEK293 MPD ctr-1 5.5% | TRPC6 block conf inactive
CCCCc1ncc(CN2CCN(Cc3ccc(C)cc3)C(CCO)C2)[nH]1 (stereo not drawn)	none
O=C(C1COc2ccccc2O1)N1CCN(c2nc3c(F)cc(F)cc3s2)CC1 (stereo not drawn)	TRPC6 inhibitor -8.54 | TRPC4 spec 2 inactive | TRPC4 spec inactive | HEK293 MPD ctr 2-1 inactive | HEK293 MPD ctr-1 inactive | TRPC6 block conf inactive | TRPC6 act conf inactive
